From PubChem
Sampled rows, rich in hits. Any-hit rate of the full collection: about 3.4%.
HTR2A ag = mouse Htr2a agonists via beta-arrestin recruitment, primary screen, cell-based, luminescence | CHO-K1 mHTR2A beta-arrestin complementation; percent of 30 µM serotonin response | activation, % at 7.6 µM | hit rate 0.66% among 360,000;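 active means activation above a run cutoff, the mean activation of all tested compounds plus 3 SD, cut at about 14% in these data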;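 further: 0% = plate median of compound wells and 100% = 30 µM serotonin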
Target sequence (P35363 whole entry, looked up): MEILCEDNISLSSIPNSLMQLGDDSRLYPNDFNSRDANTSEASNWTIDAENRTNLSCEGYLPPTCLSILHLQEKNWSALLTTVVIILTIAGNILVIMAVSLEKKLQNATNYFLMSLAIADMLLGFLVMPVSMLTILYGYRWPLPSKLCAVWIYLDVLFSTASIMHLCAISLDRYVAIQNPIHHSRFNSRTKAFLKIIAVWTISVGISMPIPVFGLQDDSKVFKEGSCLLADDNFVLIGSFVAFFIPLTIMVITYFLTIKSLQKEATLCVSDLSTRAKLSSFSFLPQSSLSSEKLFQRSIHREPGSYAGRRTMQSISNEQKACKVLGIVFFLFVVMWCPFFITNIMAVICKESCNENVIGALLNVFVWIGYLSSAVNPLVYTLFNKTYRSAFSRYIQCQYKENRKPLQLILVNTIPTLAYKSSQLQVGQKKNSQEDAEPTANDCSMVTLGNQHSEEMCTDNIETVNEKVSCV
ANO1 block = TMEM16A chloride channel inhibitors, primary screen, cell-based, HTS | HEK293 TMEM16A/YFP iodide influx fluorescence, ionomycin | normalized B-score (activity score, 25-100; higher = stronger inhibition) at 10 µM | hit rate 1.2% among 310,000;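 active means ratio plate-corrected score three or more library SD toward inhibition, starting fluorescence score within five deviations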;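 further: score derived from kinetic fluorescence span divided by baseline fluorescence per well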
MIN6 prolif-1 = inducers of MIN6 beta-cell proliferation, primary screen, ATP luminescence, uHTS; MIN6 cells proliferation, ATPlite luminescence, 48 h; cells starved in 0.2% serum; 100% = growth in 10% serum; proliferation, % at 10 µM; hit rate 0.29% among 330,000;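 active means compounds whose signal lies at least 3.5 SD above the mean of all wells on their plate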;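 further: 0% = DMSO-treated cells in low-serum medium and 100% = 10% serum control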
TMEM16A act = TMEM16A chloride channel activators or potentiators, primary screen, cell-based, HTS; Anoctamin-1 (Mus musculus), Q8BHY3; AID 623877, 2012; B-score at 10 µM; hit rate 0.3% among 340,000; HEK293 TMEM16A/YFP-H148Q/I152L, iodide quench fluorescence; active compounds read low;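 active means fluorescence-ratio B-score plate-corrected deviation score at least 3 library SD below zero, with starting fluorescence score within 5 deviations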;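 further: channel opened by trigger with iodide after compound preincubation; score built on the fluorescence ratio of max minus min over baseline; more negative score means more quench and so TMEM16A activation or potentiation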
MC4R antag cAMP = MC4R antagonists of cAMP signaling, primary screen, cell-based, TR-FRET, antagonist arm of biased-ligand search | Melanocortin receptor 4 (Homo sapiens), P32245 | MC4R-expressing cells, MTII-stimulated cAMP, LANCE TR-FRET | inhibition, % at 6.5 µM | hit rate 0.48% among 360,000 | AID 540295, 2011;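 active means inhibition above its plate's cutoff, the mean of tested wells on that plate plus 3 SD, cut at about 29% in these data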;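 further: 0% = Melanotan II alone and 100% = Melanotan II plus saturating MCL0020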
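Test system: U2OS cells stably expressing human melanocortin 4 receptor (MC4R); also added: Melanotan II challenge; compound: 6.5 µM single dose; timing: 30-min compound preincubation, 1-h Melanotan II challenge, 1-h detection, room temperature; signal: Eu-cAMP/anti-cAMP TR-FRET, emission 671 nm; repeats: one well per compound, no replicates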
MC4R barr agon = MC4R agonists recruiting beta-arrestin, primary screen, cell-based, luminescence, agonist arm of biased-ligand search. Melanocortin receptor 4 (Homo sapiens), P32245. U2OS MC4R beta-arrestin complementation; percent of melanotan II response, DMSO zero. activation, % at 8.9 µM. hit rate 0.98% among 360,000. AID 540308, 2011;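 active means activation above a per-plate cutoff, the mean activation of sample wells on that plate plus 3 SD, cut at about 8% in these data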
MIN6 prolif-2 = inducers of beta-cell proliferation in MIN6, confirmation, MIN6 cells, mouse; shares compounds with MIN6 prolif-1; ATPlite luminescence, 48 h; cells kept in 0.2% serum; scaled between 0.2% and 10% serum; proliferation increase, % at 50 µM; 920 tested, under 10 active; AID 463095, 2010;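 active means proliferation increase above 40% at any of the four tested concentrations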
* = called active by the depositor; i = inactive; / = no result given.

SMILES	HTR2A ag	ANO1 block	MIN6 prolif-1	TMEM16A act	MC4R antag cAMP	MC4R barr agon	MIN6 prolif-2
COc1ccc(C2(C)NC(=O)N(Cc3cc(Cl)cc4c3OCOC4)C2=O)cc1OC (centres undefined)	-0.2	i	15.1*	i	6.1	-0.9	-5.8
Cc1cc2ccccc2nc1SCC(=O)NC1CCCC1	-3.5	i	/	i	10.7	-1.1	/
COc1ccccc1N(C(=O)c1snc(C(N)=O)c1N)C(C(=O)NC1CCCCC1)c1cccc(OC)c1OC (centres undefined)	-0.4	i	24.8*	i	-4.7	-0.4	-6.2
CC(=O)Nc1ccc(C(=O)OCC(=O)Nc2ccccc2Sc2ccccc2)cc1	-1.8	i	0.0	i	10.4	3.1	/
CN(c1ccc(C(=O)Nc2cccnc2)cc1)S(=O)(=O)c1ccccc1	0.2	i	0.0*	-4.99*	-0.2	-0.8	2.1
Cc1cc(C)c2c(N)c3ccccc3nc2n1	2.3	i	7.5*	i	0.7	-0.2	-6.3
Cc1cccc(/C=N/n2c(C3CCCCC3)n[nH]c2=S)c1	7.9	i	6.7*	i	6.7	2.6	-6.5
O=C(Nc1cccc(-c2cnc3ccccc3n2)c1)c1ccco1	4.6	i	0.1	i	19.2	-1.0	/
COc1ccc(C2=Nn3c(nnc3-c3ccncc3)SC2)cc1OC	7.7	i	8.6*	i	-23.2	0.9	5.6
CCCCCCSc1ccc([C@H]2N[C@@](Cc3ccccc3)(C(=O)OC)[C@H]3C(=O)N(C)C(=O)[C@@H]23)cc1OC	-1.4	i	-3.6	i	3.7	1.1	/
Cc1cc(C)c(OCC(=O)Nc2nnc(C3CC3)s2)c(C)c1	-6.9	/	8.8	i	-2.9	5.6	/
COc1cc(Cl)cc(CN2CCC(CCC(=O)NC3CC3)CC2)c1OC	-0.3	i	-1.1	i	-2.7	-1.7	/
CC(=O)n1cc(Nc2ccccc2C(=O)O)c2ccccc21	1.7	i	-0.4	i	-5.2	-1.4	/
CCOc1ccccc1C(=O)NCC(=O)Nc1ncccc1C	-0.5	i	11.8*	i	16.2	-3.0	-0.8
COc1ccc(C2=Nn3c(nnc3-c3ccccc3C(F)(F)F)SC2)cc1OC1CCOC1 (centres undefined)	5.0	/	8.8*	i	-52.2	-0.4	-6.5
CCCCN1C(=O)C(=O)NC[C@@H]1CC1CCCCC1	-0.5	/	/	/	/	/	/
O=C(c1cccc(S(=O)(=O)NCc2ccccc2)c1)N1CCN(c2ccccc2Cl)CC1	-1.6	/	/	i	-2.1	3.6	/
O=C(CCNC(=O)N1CC(=O)Nc2ccccc21)Nc1ccc(F)c(Cl)c1	-8.6	i	4.9*	i	5.3	-4.4	-1.9
CCOC(=O)c1c(NC(=O)c2cccs2)sc2c1CCN(C(=O)OCC)C2	-3.1	i	-5.7	i	10.3	-1.5	/
C=CCOn1c(=O)c(-c2ccc(F)cc2)[n+]([O-])c2ccccc21	-4.0	/	10.7*	i	1.6	-0.6	2.6
C/C(CC(=O)Nc1ccc(C)c(Cl)c1)=N\NC(=O)c1cccc(O)c1	-2.0	i	-4.5	i	8.9	0.4	/
CCCCC[C@@H](C)N1C[C@H](COCc2ccccc2)Oc2cc(N3CCC[C@H]3CO)ccc2S1(=O)=O	-1.1	/	/	/	/	/	/
CCOC(=O)c1[nH]c2ccc(OC)cc2c1NS(=O)(=O)c1ccc(Cl)s1	-4.3	i	5.3*	i	0.1	-1.6	-6.2
COc1ccc(OCCOC(=O)Nc2ccccc2)cc1	12.0	i	-2.9	i	7.5	2.5	/
Cc1c([N+](=O)[O-])c2ccc(O)cc2n1-c1ccccc1	-5.0	i	15.0*	i	-0.5	2.3	7.8
SMILES	HTR2A ag	ANO1 block	MIN6 prolif-1	TMEM16A act	MC4R antag cAMP	MC4R barr agon	MIN6 prolif-2
CC(C)c1nc2sc3c(SCC(N)=O)ncnc3c2c2c1CCC2	2.7	i	5.1*	i	1.9	-2.4	5.1
CCn1c(=O)c2cc(C(=O)Nc3ccccc3OC)sc2c2ccccc21	2.1	i	3.4	i	-10.6	0.7	/
CCN1C(=O)/C(=C/c2ccc(C)o2)N(C)C1=S	-1.7	i	0.0*	i	-11.4	-0.5	-0.7
Cc1ccc(Nc2nc3c(c(=O)[nH]2)CCCC3)cc1	-5.0	i	5.8*	i	9.6	2.0	-3.1
CC[C@]12c3[nH]c4cc(-c5ccco5)ccc4c3CCN1C(=O)[C@@H](CC(=O)NCCN1CCOCC1)C[C@@H]2C(=O)N1CCN(C(=O)C2CC2)CC1	12.6	/	/	/	8.8	-1.2	/
COc1ccccc1N(C(=O)c1ccco1)C(C(=O)NC1CCCC1)c1cccs1 (centres undefined)	-4.9	i	0.0*	i	-1.1	0.7	-1.4
Cc1ccc2c(n1)sc1c(-c3ccccc3)c(C#N)c(N)nc12	2.0	i	5.9*	i	-0.4	3.2	4.9
CCn1c(=O)c(C(=O)Nc2ccccc2)c(O)c2ccccc21	3.3	i	0.8	i	-3.4	0.8	/
O=C(CSc1n[nH]c(=O)n1-c1ccc2c(c1)OCCO2)Nc1ccccc1	2.5	i	4.9*	i	1.9	-0.4	0.1
O=S(=O)(Nc1ccc(Cc2ccncc2)cc1)c1cccs1	-3.7	i	-3.3	i	13.1	-0.7	/
COc1cc2[nH]c(C(=O)N3CC(C)OC(C)C3)cc2c(OC)c1OC (centres undefined)	-1.7	i	9.0*	i	4.5	0.4	1.2
CC(C)n1ncc2c(C(=O)NCc3cccnc3)cc(C3CC3)nc21	-1.6	/	11.4*	i	2.0	-2.5	-1.9
O=C(CCN1C(=O)COc2ccccc21)NCCN1CCN(c2ccccc2F)CC1	-0.3	i	6.7*	i	6.5	-0.8	-2.1
Cc1ccc(CN2CCN(/N=C/c3ccc(C(=O)O)cc3)CC2)c(C)c1	1.0	i	-3.5	i	2.5	-2.2	/
COCc1ccc(C(=O)N2CCCC(N3CCN(c4cccc(Cl)c4)CC3)C2)s1 (centres undefined)	-6.6	/	/	/	11.0	0.6	/
